Measurements as given in PubChem BioAssay AID489015 (The Scripps Research Institute Molecular Screening Center, 2010).
Calls of active or inactive are those of the source.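 Rule for the calls: active = malaria parasite growth inhibition in red cells reaching a set limit in at least one replicate; inactive = below that limit in every replicate.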

System: P. falciparum 3D7 in RBCs, 3H-hypoxanthine incorporation, 48 h
Experiment: P. falciparum growth inhibition in erythrocytes, late-stage follow-up, M18AAP inhibitor project, cell-based, radiolabel, RBCs, powder samples (AID 489015)
Details: at 10 µM; hits give high values
In short: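 Material: P. falciparum 3D7 in erythrocytes. Measure: % growth inhibition relative to vehicle control. Measured by: Radiotracer incorporation measured by beta counting of harvested cells. Also added: 3H-hypoxanthine, 0.5 µCi/well. Times: 48 h exposure, 37 °C, low-oxygen gas mix. Replication: triplicate wells, 2-3 experiments.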

Row | SMILES | growth inhibition
1 | Cc1nc2ccccn2c1C(=O)NNC(=O)Nc1ccccc1 | 0.667% (inactive)
2 | Cc1cc(OCC(=O)Nn2cnnc2)ccc1Br | 3.67% (inactive)
3 | O=c1c(O)c(-c2ccc(O)c(O)c2)oc2cc(O)cc(O)c12 | 0% (inactive)
4 | O=C(Nc1cc(Cl)ccc1Cl)Nn1cnnc1 | 1.5% (inactive)
5 | Cc1ccc(Cl)cc1NC(=O)Nn1cnnc1 | 2.5% (inactive)
6 | O=C(Nc1ccc([N+](=O)[O-])cc1)Nn1cnnc1 | 28.7% (inactive)
7 | COc1cccc2c(SCC(=O)N/N=C/c3ccc(O)c(O)c3)cc(C)nc12 | 1.5% (inactive)
8 | Oc1ccc(CCNc2c3ccccc3nc3ccccc23)cc1O | 96.3%
9 | O=c1[nH]c(CSc2ncn[nH]2)nc2ccccc12 | 1.83% (inactive)
10 | O=S(=O)(Nn1cnnc1)c1ccccc1 | 3% (inactive)
11 | COc1cc([N+](=O)[O-])ccc1NC(=S)Nn1cnnc1 | 8.67% (inactive)
12 | Oc1ccc(C2=Nn3c(nnc3-c3ccco3)SC2)cc1O | 20.8% (inactive)
13 | O=C(NC(=S)Nn1cnnc1)c1ccccc1Br | 0% (inactive)
14 | Oc1ccc(-c2csc(-c3cccnc3)n2)cc1O | 7.67% (inactive)
15 | O=C(O)c1cn[nH]c1-n1cnnn1 | 3.83% (inactive)
16 | O=C(Nc1ccc(Br)cc1Cl)Nn1cnnc1 | 4.67% (inactive)
17 | O=C(COc1ccccc1C(=O)N/N=C/c1ccc(O)c(O)c1)N/N=C/c1ccc(O)c(O)c1 | 66%
18 | O=C(CNC(=O)c1ccccc1)NCCc1ccc(O)c(O)c1 | 0.333% (inactive)
19 | CN1C(=O)N(c2cccc3ccccc23)C(n2cncn2)C1(C)C (stereo unspecified) | 0% (inactive)
20 | OC(Cn1cnnc1)c1ccccc1 (stereo unspecified) | 0% (inactive)
21 | CCOC(=O)C1=C(CS(=O)(=O)c2ccc(F)cc2)NC(=O)NC1c1ccc(O)c(O)c1 (stereo unspecified) | 0.667% (inactive)
22 | COc1ccc2nc(C)cc(SCC(=O)N/N=C/c3ccc(O)c(O)c3)c2c1 | 3.22% (inactive)
23 | O=C(O)c1ccc(O)c(O)c1 | 7.17% (inactive)
24 | O=C(Nc1cccc(C(F)(F)F)c1)Nn1cnnc1 | 0% (inactive)
25 | Cc1ccc(NC(=S)Nn2cnnc2)c(C)c1 | 0% (inactive)
26 | O=c1[nH]c(=S)[nH]c(O)c1/C=C1\C=c2ccccc2=N1 | 2.67% (inactive)

Row | SMILES | growth inhibition
27 | CCN(CC)S(=O)(=O)c1ccc(C(=O)Nn2cnnc2)cc1 | 0.5% (inactive)
28 | Oc1cc(O)c2c(c1)O[C@H](c1ccc(O)c(O)c1)[C@H](O)C2 | 1% (inactive)
29 | Cc1cccc(NC(=S)Nn2cnnc2)c1C | 16.5% (inactive)
30 | Cc1cc(C)cc(C(=O)n2cnnc2N)c1 | 44.8%
31 | Cc1ccc([N+](=O)[O-])cc1-c1[nH]c(-c2ccc(O)c(O)c2)nc1-c1ccccc1 | 4.11% (inactive)
32 | COc1ccc(Cl)cc1NC(=O)Nn1cnnc1 | 5.83% (inactive)
33 | O=C(Nc1ccc(Cl)cc1Cl)Nn1cnnc1 | 0% (inactive)
34 | COC(=O)CN(n1cnnc1)S(=O)(=O)c1ccccc1Cl | 4.5% (inactive)
35 | O=C(CSc1nn(-c2ccccc2)c(=S)s1)Nn1cnnc1 | 0% (inactive)
36 | NCCc1ccc(O)c(O)c1 | 0.5% (inactive)
37 | Cc1cc(=O)[nH]c(SCC(=O)c2ccc(O)c(O)c2)n1 | 0.833% (inactive)
38 | CC(C)n1c(SCC(=O)Nc2nncs2)nnc1-c1ccco1 | 1.33% (inactive)
39 | Cc1cc(C)n2c(=S)[nH]nc2n1 | 35.6%
40 | Cc1ccc(Cl)cc1NC(=S)Nn1cnnc1 | 0% (inactive)
41 | Cc1ccc(-n2c(O)c(/C=N/n3cnnc3)c3ccccc3c2=O)cc1 | 3.33% (inactive)
42 | Oc1ccc(-c2csc(-c3ccccc3)n2)cc1O | 20.6%
43 | CCC(C)c1ccc(O)c(N)c1 (stereo unspecified) | 95.1%
44 | Br/C(C=Nn1cnnc1)=C\c1ccccc1 | 71.8%
45 | Cc1c(Cl)cccc1NC(=O)Nn1cnnc1 | 9.17% (inactive)
46 | CN1CCc2cccc3c2[C@@H]1Cc1ccc(O)c(O)c1-3 | 87%
47 | O=C(Nc1cccc(Cl)c1Cl)Nn1cnnc1 | 1% (inactive)
48 | O=C(Nc1ccccc1Cl)Nn1cnnc1 | 7.83% (inactive)
49 | COC(=O)CN(n1cnnc1)S(=O)(=O)c1ccc(C)cc1 | 0% (inactive)
50 | COc1cc([N+](=O)[O-])ccc1NC(=O)Nn1cnnc1 | 0% (inactive)
51 | Oc1ccc(-c2cn3ccccc3n2)cc1O | 5.33% (inactive)
52 | CCc1ccccc1NC(=S)Nn1cnnc1 | 0% (inactive)

Row | SMILES | growth inhibition
53 | Cc1nc(-c2ccc(O)c(O)c2)cs1 | 0.778% (inactive)
54 | O=C(Nn1cnnc1)c1ccccc1-c1ccccc1 | 0.5% (inactive)
55 | Nc1nncn1C(=O)CCCOc1ccc(Cl)cc1Cl | 3.17% (inactive)
56 | COC(=O)CN(n1cnnc1)S(=O)(=O)c1ccccc1 | 1.67% (inactive)
57 | COc1ccc(NC(=O)NNC(=O)CCc2ccc(O)c(O)c2)cc1OC | 5.67% (inactive)
58 | COc1ccc(C(=O)n2cnnc2N)cc1 | 2.5% (inactive)
59 | COc1cc(Br)cc(/C=N/c2ncn[nH]2)c1O | 4.83% (inactive)
60 | COc1cccc(-c2cc(C(=O)Nn3cnnc3)c3ccccc3n2)c1 | 7.11% (inactive)
61 | CC1=NNC(=O)/C1=C\c1cn(-c2ccccc2)nc1-c1ccc(F)cc1 | 20.7% (inactive)
62 | O=C(O)CSc1ncn[nH]1 | 2.83% (inactive)
63 | O=C(Nc1ccc(Cl)c(Cl)c1)Nn1cnnc1 | 5.67% (inactive)
64 | S=C(Nc1cc(Cl)ccc1Cl)Nn1cnnc1 | 0% (inactive)
65 | COC(=O)c1cc(C(=O)Nn2cnnc2)cc([N+](=O)[O-])c1 | 0% (inactive)
66 | CC1(C)CC(=O)c2c(oc3cc(O)c(O)cc23)C1 | 2.83% (inactive)
67 | O=C(CSc1nc2ccccc2c(=O)[nH]1)c1ccc(O)c(O)c1 | 8.89% (inactive)
68 | O=C(CSc1ncn[nH]1)OCN1C(=O)c2ccccc2C1=O | 3% (inactive)
69 | CC1(C)CC2(CC(c3ccccc3F)c3ccc(O)c(O)c3O2)NC(=S)N1 (stereo unspecified) | 0.167% (inactive)
70 | O=C(CSc1nnc(-c2ccccc2)o1)Nn1cnnc1 | 11% (inactive)
71 | O=C(Nn1cnnc1)c1csc2ccccc12 | 0% (inactive)
72 | CS(=O)(=O)c1ccc2c(c1)sc1nc(=O)c(/C=C3/C=CC(=O)C(O)=C3)c(N)n12 | 22.6% (inactive)
73 | O=[N+]([O-])c1cc([N+](=O)[O-])c2cccnc2c1Oc1ccccc1O | 13.4% (inactive)
74 | Oc1ccc(/C=C/c2cc(O)cc(O)c2)cc1 | 1.33% (inactive)
75 | O=c1c2c([N+](=O)[O-])cc([N+](=O)[O-])cc2sn1Cc1ccccc1 | 5.11% (inactive)
76 | O=C(CSc1ncn[nH]1)Nc1nc(-c2ccccc2)ns1 | 4.5% (inactive)
